Broadly, the IC50 is the concentration that gives 50% inhibition.

Calls of active or inactive are those of the source. The rule behind the calls is not given here.

Common to all, as to format: cell-based
Series [1] concerns the target T1, Palmitoleoyl-protein carboxylesterase NOTUM (Homo sapiens, UniProt Q6P988).
T1 sequence (Q6P988 whole entry): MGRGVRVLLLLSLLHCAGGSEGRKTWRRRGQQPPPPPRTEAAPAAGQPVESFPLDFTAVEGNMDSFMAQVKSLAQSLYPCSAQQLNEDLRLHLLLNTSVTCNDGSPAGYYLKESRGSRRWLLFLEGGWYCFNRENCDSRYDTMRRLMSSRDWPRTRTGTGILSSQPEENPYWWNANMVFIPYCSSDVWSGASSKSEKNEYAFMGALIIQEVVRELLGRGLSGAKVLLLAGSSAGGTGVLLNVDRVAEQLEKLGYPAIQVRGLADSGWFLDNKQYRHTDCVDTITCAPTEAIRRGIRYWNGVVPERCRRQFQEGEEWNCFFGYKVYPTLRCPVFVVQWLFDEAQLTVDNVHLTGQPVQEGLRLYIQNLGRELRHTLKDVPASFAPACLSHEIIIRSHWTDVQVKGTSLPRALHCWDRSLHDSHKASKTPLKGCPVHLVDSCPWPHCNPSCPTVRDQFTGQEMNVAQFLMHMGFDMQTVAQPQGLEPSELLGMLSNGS
Briefly: Inhibition of NOTUM in human SW620 cells conditioned medium assessed as preservation of Wnt3A activity pretreated for 1 hr followed by Wnt3A producing L-cell addition for 2 hrs and subsequent […]-STF cell addition and measured after 24 hrs by luciferase reporter gene assay. Background: In a reporter assay the amount or activity of a reporter protein is the signal.

The target of series [2] is T1, Palmitoleoyl-protein carboxylesterase NOTUM. Briefly: Inhibition of rhodamine-tagged FP probe binding to NOTUM in human SW620 cells conditioned media pretreated for 30 mins followed by rhodamine-tagged FP probe addition and measured after 30 mins by SDS-PAGE fluorescence analysis.
For series [3] the target is unchanged. Briefly: Inhibition of NOTUM in human SW620 cells conditioned medium at 10 uM after 1 hr by FP-biotin probe based LC-MS analysis relative to control. The essentials: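 SW620 conditioned medium was treated with compound (0.5 or 10 μM) or DMSO for 1 h at 37 °C. Peptides were labeled with light (compound) or heavy (DMSO) formaldehyde, combined and analyzed by MS. Values are light/heavy median peptide ratios from two independent experiments, ±SEM.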

Series [4] addresses T2, Monoacylglycerol lipase ABHD6 (Homo sapiens) (UniProt Q9BV23).
T2 sequence (whole entry): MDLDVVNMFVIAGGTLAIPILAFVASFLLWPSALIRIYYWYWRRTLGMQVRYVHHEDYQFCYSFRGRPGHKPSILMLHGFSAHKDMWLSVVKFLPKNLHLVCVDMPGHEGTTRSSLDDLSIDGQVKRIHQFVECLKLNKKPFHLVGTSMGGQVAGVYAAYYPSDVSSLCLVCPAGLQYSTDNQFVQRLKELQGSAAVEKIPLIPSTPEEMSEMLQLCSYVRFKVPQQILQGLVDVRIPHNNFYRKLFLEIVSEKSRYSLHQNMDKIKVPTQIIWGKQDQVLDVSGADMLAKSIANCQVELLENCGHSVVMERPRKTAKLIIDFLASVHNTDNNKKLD
The series is described as follows: Inhibition of ABHD6 in human SW620 cells at 10 uM after 2 hrs by FP-biotin probe based LC-MS analysis.

In series [5] the target is T1, Palmitoleoyl-protein carboxylesterase NOTUM. Briefly: Inhibition of rhodamine-tagged FP probe binding to NOTUM in human SW620 cells conditioned media at 0.1 to 3 uM pretreated for 30 mins followed by rhodamine-tagged FP probe addition and measured after 30 mins by SDS-PAGE fluorescence analysis. The conditions noted are these: 0.5 h.
Series [6] deals with T3, Palmitoyl-protein thioesterase 1 (Homo sapiens) (UniProt P50897).
T3 sequence (whole entry): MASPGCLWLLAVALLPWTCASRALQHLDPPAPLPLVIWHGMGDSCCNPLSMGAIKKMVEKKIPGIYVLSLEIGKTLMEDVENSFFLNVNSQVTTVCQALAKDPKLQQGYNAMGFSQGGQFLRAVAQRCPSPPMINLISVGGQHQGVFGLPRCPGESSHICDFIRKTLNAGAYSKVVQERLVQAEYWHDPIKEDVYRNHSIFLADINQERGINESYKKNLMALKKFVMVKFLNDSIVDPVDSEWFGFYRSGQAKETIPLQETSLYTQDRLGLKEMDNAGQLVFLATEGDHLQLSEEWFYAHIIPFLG
The series is described as follows: Inhibition of ABC45 probe binding to PPT1 in human SW620 cells at 0.1 to 10 uM pretreated for 2 hrs followed by ABC45 probe addition and measured after 30 mins by rhodamine-azide reporter tagged based SDS-PAGE fluorescence analysis. The essentials: (§1)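 SW620 cells were treated in situ with compound at the stated concentrations for 2 h at 37 °C. Soluble and membrane proteomes were then labeled with the PPT1-directed probe ABC45 or FP-Rh. Competition was read by SDS-PAGE and in-gel fluorescence scanning.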

Series [7] addresses T1, Palmitoleoyl-protein carboxylesterase NOTUM. The series is described as follows: Inhibition of rhodamine-tagged FP probe binding to NOTUM in human SW620 cells conditioned medium at 0.01 to 1 uM pretreated for 30 mins followed by rhodamine-tagged FP probe addition and measured after 30 mins by SDS-PAGE fluorescence analysis. The conditions noted are these: 0.5 h.
Series [8] shares this target. The series is described as follows: Inhibition of NOTUM in human SW620 cells conditioned medium at 0.01 to 1 uM measured after 30 mins by rhodamine-azide reporter tagged based SDS-PAGE fluorescence analysis. Conditions: 0.5 h. The essentials: (§2)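 Alkyne probe analogue was added to SW620 conditioned medium or cellular lysate for 30 min at 37 °C. Samples were clicked to a rhodamine-azide tag by copper-mediated azide–alkyne cycloaddition, then read by SDS-PAGE and in-gel fluorescence.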

The target of series [9] is T2, Monoacylglycerol lipase ABHD6 (Homo sapiens). The series is described as follows: Inhibition of rhodamine-tagged FP probe binding to ABHD6 in human SW620 cells at 0.1 uM pretreated for 30 mins followed by rhodamine-tagged FP probe addition and measured after 30 mins by SDS-PAGE fluorescence analysis.
Series [10] shares this target. Briefly: Inhibition of ABHD6 in human SW620 cells at 0.1 uM after 30 mins by rhodamine-azide reporter tagged based SDS-PAGE fluorescence analysis. The essentials:
as §2

The target is the same in series [11]. Briefly: Inhibition of rhodamine-tagged FP probe binding to ABHD6 in human SW620 cells at 0.1 to 10 uM pretreated for 2 hrs followed by rhodamine-tagged FP probe addition and measured after 30 mins by SDS-PAGE fluorescence analysis. The essentials:
as §1

In series [12] the target is T1, Palmitoleoyl-protein carboxylesterase NOTUM. The series is described as follows: Inhibition of rhodamine-tagged FP probe binding to recombinant human C-terminal FLAG-tagged NOTUM expressed in HEK293T cells pretreated for 30 mins followed by rhodamine-tagged FP probe addition and measured after 30 mins by SDS-PAGE fluorescence analysis.

Regarding `O=C(c1ccc(Cl)cc1)N1CCN2C(=O)N(OC(=O)N3CCOc4ccccc43)C(=O)C2C1` (centres undefined), the IC50 is over 5 µM in series [1] and over 10 µM in [2]. Also, the “inhibition (INH)” value in series [3] is reported as “Not Active”. For the same compound, the inhibition result in series [4] was “Active”.

Take `COc1ccc(N2CCN(C(=O)ON3C(=O)C4CN(Cc5cccc(Cl)c5)CCN4C3=O)CC2)cc1` (centres undefined): the IC50 in [2] was over 10 µM. Further, the “inhibition (INH)” value in series [5] is given as “Not Active”.

For `O=C1C2CN(Cc3ccc(Cl)cc3)CCN2C(=O)N1OC(=O)N1CCOc2ccccc21` (centres undefined), in [6], the inhibition entry is “inactive”.

As for `C#CCN1CCN(C(=O)ON2C(=O)C3CN(Cc4ccc(Cl)cc4)CCN3C2=O)c2ccccc21` (centres undefined), the “inhibition (INH)” value in [7] and in [8] was “Active” throughout. Besides, the inhibition result in series [9] and in series [10] was “inactive” in each case.

With `COc1ccc(N2CCN(C(=O)ON3C(=O)C4CN(Cc5ccc(Cl)cc5)CCN4C3=O)CC2)cc1` (centres undefined), the IC50 in series [2] came to 0.29 µM. In addition, the “inhibition (INH)” value in series [5] is recorded as “Active”. Besides, the inhibition entry in series [11] and in series [6] was “Active” in each case.

As to `COc1ccc(N2CCN(C(=O)ON3C(=O)C4CN(Cc5ccccc5Cl)CCN4C3=O)CC2)cc1` (centres undefined), the IC50 in series [2] is 0.2 µM. Further, the “inhibition (INH)” value in series [5] was “Active”.

Regarding `O=C1C2CN(Cc3ccc(Oc4ccccc4)nc3)CCN2C(=O)N1OC(=O)N1CCOc2ccccc21` (centres undefined), the IC50 in series [12] amounted to 1.51 µM. Moreover, the inhibition entry in [6] was “inactive”.

Source of the values: ChEMBL document CHEMBL4145632, “Selective Irreversible Inhibitors of the Wnt-Deacylating Enzyme NOTUM Developed by Activity-Based Protein Profiling” (ACS Med Chem Lett, 2018).
